Laboratory results as given in ChEMBL document CHEMBL2321868, “The discovery of novel potent trans-3,4-disubstituted pyrrolidine inhibitors of the human aspartic protease renin from in silico three-dimensional (3D) pharmacophore searches” (J Med Chem, 2013).
Activity calls are given as the source filed them. The calls are words filed in the database; no cut-off is given here.

Columns and labels:
[1] = biological target: Voltage-gated inwardly rectifying potassium channel KCNH2 (Homo sapiens, UniProt Q12809); test: Inhibition of human ERG by dofetilide binding assay
Sequence of Voltage-gated inwardly rectifying potassium channel KCNH2 (Q12809 whole entry): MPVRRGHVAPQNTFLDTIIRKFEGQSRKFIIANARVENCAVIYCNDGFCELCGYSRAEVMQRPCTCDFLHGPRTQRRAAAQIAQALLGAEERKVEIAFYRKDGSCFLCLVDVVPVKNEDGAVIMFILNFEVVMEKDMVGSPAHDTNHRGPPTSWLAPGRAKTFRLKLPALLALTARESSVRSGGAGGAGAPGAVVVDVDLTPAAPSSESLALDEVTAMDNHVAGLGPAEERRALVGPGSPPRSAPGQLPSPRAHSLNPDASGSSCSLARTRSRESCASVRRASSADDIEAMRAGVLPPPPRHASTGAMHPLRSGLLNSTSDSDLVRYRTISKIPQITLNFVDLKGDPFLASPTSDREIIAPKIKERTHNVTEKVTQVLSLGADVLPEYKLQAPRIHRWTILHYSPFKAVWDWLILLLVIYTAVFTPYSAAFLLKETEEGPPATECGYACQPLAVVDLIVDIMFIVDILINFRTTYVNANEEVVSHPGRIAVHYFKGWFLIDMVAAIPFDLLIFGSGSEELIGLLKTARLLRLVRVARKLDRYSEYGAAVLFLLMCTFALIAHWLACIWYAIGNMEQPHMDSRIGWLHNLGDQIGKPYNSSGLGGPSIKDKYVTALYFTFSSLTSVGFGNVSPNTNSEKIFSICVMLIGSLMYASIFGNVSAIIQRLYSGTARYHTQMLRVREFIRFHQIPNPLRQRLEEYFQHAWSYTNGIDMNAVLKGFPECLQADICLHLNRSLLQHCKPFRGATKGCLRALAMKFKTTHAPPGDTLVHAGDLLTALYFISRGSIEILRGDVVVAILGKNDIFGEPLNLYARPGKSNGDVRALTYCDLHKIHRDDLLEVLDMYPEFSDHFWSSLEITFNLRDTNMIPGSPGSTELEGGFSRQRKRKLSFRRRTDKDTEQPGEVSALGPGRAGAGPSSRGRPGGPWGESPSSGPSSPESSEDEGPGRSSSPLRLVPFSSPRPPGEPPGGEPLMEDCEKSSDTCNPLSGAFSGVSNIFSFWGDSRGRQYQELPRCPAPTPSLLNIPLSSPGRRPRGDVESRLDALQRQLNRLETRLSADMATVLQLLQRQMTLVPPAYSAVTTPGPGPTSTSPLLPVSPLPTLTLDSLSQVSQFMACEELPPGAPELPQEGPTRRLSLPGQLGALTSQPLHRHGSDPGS
Method in brief: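 hERG affinity from an in vitro dofetilide binding assay. The IC50 is the mean of two independent measurements.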

[2] = AUC (0 to 24 hrs) in jugular vein cannulated Sprague-Dawley rat at 6 mg/kg, po by HPLC-MS analysis; assay type: ADME, organism-based; design: time < 24 hr, dose 6 mg/kg, route oral; details: plasma
Method in brief: (§1)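 Cannulated, fed Sprague–Dawley rats were given 2 mg/kg intravenously and 6 mg/kg orally. Oral bioavailability came from the two routes. t1/2, plasma clearance and Vdss were estimated. Oral Cmax and AUC were taken over 0–24 h.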

[3] = biological target: Cathepsin D (Homo sapiens, UniProt P07339); test: Inhibition of human recombinant cathepsin-D expressed in baculovirus-infected insect sf9 cells using Ac- E-D(EDANS)-KPILFFRLG-K(Dabcyl)-E-Amid as substrate incubated for 1 hr prior to substrate addition measured after 1 hr by FRET-based enzymatic assay
Sequence of Cathepsin D (P07339 65-162 limits assumed): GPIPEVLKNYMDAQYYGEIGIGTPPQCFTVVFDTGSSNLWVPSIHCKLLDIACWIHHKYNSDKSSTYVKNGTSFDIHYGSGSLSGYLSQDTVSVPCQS
Sequence of Cathepsin D (P07339 169-412 limits assumed): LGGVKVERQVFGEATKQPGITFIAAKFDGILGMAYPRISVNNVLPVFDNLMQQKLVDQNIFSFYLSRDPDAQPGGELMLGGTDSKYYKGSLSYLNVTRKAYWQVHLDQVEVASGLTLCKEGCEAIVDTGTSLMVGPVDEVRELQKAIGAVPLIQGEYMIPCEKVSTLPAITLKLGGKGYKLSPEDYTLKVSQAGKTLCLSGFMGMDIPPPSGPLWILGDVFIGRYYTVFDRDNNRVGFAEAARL

[4] = biological target: T1, Adrenergic receptor alpha-1 (Homo sapiens, UniProt P35348+P25100+P35368); test: Inhibition of alpha-1 adrenoceptor (unknown origin)
T1 sequence (P35348 whole entry): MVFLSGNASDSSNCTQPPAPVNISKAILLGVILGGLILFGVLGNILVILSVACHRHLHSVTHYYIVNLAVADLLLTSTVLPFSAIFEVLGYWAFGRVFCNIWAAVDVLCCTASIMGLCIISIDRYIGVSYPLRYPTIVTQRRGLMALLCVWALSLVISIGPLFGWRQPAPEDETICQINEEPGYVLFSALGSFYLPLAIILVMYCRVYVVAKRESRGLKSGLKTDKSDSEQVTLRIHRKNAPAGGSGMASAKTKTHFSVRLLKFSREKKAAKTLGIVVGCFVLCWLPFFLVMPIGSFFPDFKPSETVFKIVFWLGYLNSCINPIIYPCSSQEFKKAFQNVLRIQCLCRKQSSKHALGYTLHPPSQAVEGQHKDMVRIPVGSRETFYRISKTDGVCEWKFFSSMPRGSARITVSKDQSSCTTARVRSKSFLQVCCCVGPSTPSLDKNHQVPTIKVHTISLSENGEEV
T1 sequence (P25100 whole entry): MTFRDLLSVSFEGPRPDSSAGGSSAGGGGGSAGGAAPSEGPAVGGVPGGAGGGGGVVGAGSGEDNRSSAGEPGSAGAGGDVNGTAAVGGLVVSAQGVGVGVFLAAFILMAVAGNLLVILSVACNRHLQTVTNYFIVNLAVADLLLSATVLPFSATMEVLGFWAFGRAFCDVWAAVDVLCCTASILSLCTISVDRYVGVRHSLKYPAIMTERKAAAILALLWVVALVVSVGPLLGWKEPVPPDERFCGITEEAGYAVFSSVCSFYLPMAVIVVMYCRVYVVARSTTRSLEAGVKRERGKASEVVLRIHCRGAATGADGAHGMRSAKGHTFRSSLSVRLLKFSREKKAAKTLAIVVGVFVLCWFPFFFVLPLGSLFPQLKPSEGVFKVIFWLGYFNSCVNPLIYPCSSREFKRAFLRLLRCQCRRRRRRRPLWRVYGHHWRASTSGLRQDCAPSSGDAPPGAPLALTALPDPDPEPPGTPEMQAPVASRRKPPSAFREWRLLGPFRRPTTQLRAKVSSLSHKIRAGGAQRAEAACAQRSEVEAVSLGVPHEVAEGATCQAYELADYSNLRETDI
T1 sequence (P35368 whole entry): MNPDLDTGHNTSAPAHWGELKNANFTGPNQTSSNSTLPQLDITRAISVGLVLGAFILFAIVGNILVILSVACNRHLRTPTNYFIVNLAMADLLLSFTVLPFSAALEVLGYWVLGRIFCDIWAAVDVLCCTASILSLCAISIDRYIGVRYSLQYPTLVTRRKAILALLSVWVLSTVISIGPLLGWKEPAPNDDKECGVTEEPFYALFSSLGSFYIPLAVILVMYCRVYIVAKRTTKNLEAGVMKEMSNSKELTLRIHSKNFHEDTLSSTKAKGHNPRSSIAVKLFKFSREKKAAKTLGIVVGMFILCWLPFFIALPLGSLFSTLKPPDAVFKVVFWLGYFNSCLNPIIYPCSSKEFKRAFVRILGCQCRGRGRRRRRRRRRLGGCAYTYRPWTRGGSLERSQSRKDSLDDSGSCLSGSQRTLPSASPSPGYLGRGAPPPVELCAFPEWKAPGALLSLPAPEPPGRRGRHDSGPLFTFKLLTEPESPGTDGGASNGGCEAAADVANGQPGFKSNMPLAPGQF

[5] = biological target: T2, Gastricsin (Homo sapiens, UniProt P20142); test: Inhibition of human recombinant pepsin C expressed in Escherichia coli using Dabcyl-E-R-Nle-F-L-S-F-P-EDANS as substrate incubated for 1 hr prior to substrate addition measured after 1 hr by FRET-based enzymatic assay
T2 sequence (P20142 whole entry): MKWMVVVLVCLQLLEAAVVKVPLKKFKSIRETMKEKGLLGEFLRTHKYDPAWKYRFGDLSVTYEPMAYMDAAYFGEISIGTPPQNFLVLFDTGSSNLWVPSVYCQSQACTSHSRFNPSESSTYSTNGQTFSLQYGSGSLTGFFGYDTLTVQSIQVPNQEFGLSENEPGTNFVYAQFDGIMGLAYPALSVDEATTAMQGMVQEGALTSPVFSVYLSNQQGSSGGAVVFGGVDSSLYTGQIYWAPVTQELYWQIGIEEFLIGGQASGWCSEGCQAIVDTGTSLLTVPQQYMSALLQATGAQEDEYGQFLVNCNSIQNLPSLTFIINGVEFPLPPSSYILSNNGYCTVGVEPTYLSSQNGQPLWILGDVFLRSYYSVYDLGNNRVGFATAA

[6] = Plasma clearance in Sprague-Dawley rat at 2 mg/kg, iv by HPLC-MS analysis; assay type: ADME, organism-based; design: dose 2 mg/kg, route intravenous; method in brief: as §1
[7] = Half life in jugular vein cannulated Sprague-Dawley rat at 2 mg/kg, iv by HPLC-MS analysis; assay type: ADME, organism-based; design: dose 2 mg/kg, route intravenous; details: in vivo; method in brief: as §1
[8] = tested on: Rattus norvegicus; test: Antihypertensive activity in double transgenic rat overexpressing human renin and human angiotensinogen assessed as reduction in mean arterial pressure at 30 mg/kg, po; assay type: functional, Artery
Method in brief: (§2)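 Double-transgenic rats overexpressing human renin and human angiotensinogen, with telemetry. Each received a single oral dose of 6 or 30 mg/kg. The read-out was mean arterial pressure, reported as the peak change from dosing.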

[9] = Oral bioavailability in jugular vein cannulated Sprague-Dawley rat at 6 mg/kg by HPLC-MS analysis; assay type: ADME, organism-based; details: in vivo; method in brief: as §1
[10] = biological target: Beta-secretase 1 (Homo sapiens, UniProt P56817); test: Inhibition of human recombinant BACE-1 expressed in baculovirus-infected insect sf9 cells using RE( EDANS)-EVNLDAEF-K(DABSYL)-R as substrate incubated for 1 hr prior to substrate addition measured after 1 hr by FRET-based enzymatic assay
Sequence of Beta-secretase 1 (P56817 whole entry): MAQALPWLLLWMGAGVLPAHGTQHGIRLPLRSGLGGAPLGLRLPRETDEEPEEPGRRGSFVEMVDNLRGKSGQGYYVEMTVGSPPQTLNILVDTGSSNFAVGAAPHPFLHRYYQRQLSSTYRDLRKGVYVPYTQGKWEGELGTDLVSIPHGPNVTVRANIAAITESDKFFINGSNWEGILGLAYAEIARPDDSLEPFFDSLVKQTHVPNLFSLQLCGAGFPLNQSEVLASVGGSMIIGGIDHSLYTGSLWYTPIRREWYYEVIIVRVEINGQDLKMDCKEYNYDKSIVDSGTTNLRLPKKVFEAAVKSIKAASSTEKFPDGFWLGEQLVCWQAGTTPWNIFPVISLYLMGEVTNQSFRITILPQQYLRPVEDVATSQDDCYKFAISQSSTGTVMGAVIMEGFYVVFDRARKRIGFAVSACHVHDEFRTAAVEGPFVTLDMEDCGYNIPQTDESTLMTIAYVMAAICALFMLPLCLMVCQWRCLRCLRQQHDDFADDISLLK

[11] = tested on: Rattus norvegicus; test: Antihypertensive activity in double transgenic rat overexpressing human renin and angiotensinogen assessed as reduction in mean arterial pressure at 6 to 30 mg/kg, po after 12 hrs; assay type: functional, organism-based; details: Artery; method in brief: as §2
[12] = tested on: Rattus norvegicus; test: Antihypertensive activity in po dosed double transgenic rat overexpressing human renin and human angiotensinogen assessed as reduction in mean arterial pressure; assay type: functional, organism-based; details: Artery; method in brief: as §2
[13] = Volume of distribution at steady state in jugular vein cannulated Sprague-Dawley rat at 2 mg/kg, iv by HPLC-MS analysis; assay type: ADME, organism-based; design: dose 2 mg/kg, route intravenous; details: in vivo, read-out: Vdss; method in brief: as §1

**Q.** Which IC50 [1] does the source give for `COCCCOc1cc(C(=O)N(C[C@@H]2CNC[C@H]2Cc2ccccc2)C(C)C)ccc1OC.Cl` here?
**A.** Its IC50 is 14.5 µM.

**Q.** And the AUC(0-t) at 24 h [2]?
**A.** The AUC(0-t) at 24 h was 4.81 µM·h.

**Q.** And the IC50 [3]?
**A.** Its IC50 is over 30 µM.

**Q.** And the IC50 [4]?
**A.** Its IC50 is over 1 µM.

**Q.** And the IC50 [5]?
**A.** Its IC50 is over 30 µM.

**Q.** What about the clearance [6] of the same compound?
**A.** Its clearance is 25 mL/min/kg.

**Q.** What about the half-life [7] of the same compound?
**A.** The half-life was 2 h.

**Q.** And the Activity [8]?
**A.** Its Activity is 35 mmHg.

**Q.** And the bioavailability [9]?
**A.** Its bioavailability is 53%.

**Q.** What about the IC50 [10] of the same compound?
**A.** The IC50 was over 30 µM.

**Q.** And the Activity [11]?
**A.** The Activity was “Active”.

**Q.** What about the Activity [12] of the same compound?
**A.** Its Activity is “Dose-dependent effect”.

**Q.** And the Vd [13]?
**A.** The Vd was 2.8 L/kg.
